Legend:
human TRPV1 = human TRPV1 (Homo sapiens, UniProt Q8NER1); experiment: Compound selectivity fluorescence-based Ca2+ assay, capsaicin-stimulated TRPV1; assay type: cell-based; settings: 10 μM capsaicin; PHL-B 0.1-10 μM; capsazepine 1 μM
rat TRPM8 = rat TRPM8 (Rattus norvegicus, UniProt Q8R455); experiment: Compound selectivity fluorescence-based Ca2+ assay, menthol-stimulated TRPM8; assay type: cell-based; settings: 30 μM menthol; PHL-B different concentrations; sesamin 20 μM
In short: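 HEK293T cells were cotransfected with rat TRPM8 and GCaMP6s and assayed after 48 h with GCaMP6s fluorescence. Channels were activated with 30 μM menthol; 20 μM sesamin served as the reference inhibitor. Read-out F/F0; N = 3–5 independent experiments.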

TRPA1 channels = settings: read-out: EC50 (activation of TRPA1 channels); cited from earlier work
human TRPA1 [1] = target: T1, human TRPA1 (Homo sapiens, UniProt O75762); experiment: Whole-cell patch clamp of TRPA1 currents in HEK293T cells; assay type: cell-based
human TRPA1 [2] = target: T1, human TRPA1; experiment: Cell-attached single-channel recordings of TRPA1 in HEK293T cells; assay type: cell-based; settings: −60 mV; 100 μM AITC alone, or with 5 μM PHL-B
[3] = 100 μM AITC alone, or 100 μM AITC + 5 μM PHL-B, voltage ramp

T1 sequence (O75762 whole entry): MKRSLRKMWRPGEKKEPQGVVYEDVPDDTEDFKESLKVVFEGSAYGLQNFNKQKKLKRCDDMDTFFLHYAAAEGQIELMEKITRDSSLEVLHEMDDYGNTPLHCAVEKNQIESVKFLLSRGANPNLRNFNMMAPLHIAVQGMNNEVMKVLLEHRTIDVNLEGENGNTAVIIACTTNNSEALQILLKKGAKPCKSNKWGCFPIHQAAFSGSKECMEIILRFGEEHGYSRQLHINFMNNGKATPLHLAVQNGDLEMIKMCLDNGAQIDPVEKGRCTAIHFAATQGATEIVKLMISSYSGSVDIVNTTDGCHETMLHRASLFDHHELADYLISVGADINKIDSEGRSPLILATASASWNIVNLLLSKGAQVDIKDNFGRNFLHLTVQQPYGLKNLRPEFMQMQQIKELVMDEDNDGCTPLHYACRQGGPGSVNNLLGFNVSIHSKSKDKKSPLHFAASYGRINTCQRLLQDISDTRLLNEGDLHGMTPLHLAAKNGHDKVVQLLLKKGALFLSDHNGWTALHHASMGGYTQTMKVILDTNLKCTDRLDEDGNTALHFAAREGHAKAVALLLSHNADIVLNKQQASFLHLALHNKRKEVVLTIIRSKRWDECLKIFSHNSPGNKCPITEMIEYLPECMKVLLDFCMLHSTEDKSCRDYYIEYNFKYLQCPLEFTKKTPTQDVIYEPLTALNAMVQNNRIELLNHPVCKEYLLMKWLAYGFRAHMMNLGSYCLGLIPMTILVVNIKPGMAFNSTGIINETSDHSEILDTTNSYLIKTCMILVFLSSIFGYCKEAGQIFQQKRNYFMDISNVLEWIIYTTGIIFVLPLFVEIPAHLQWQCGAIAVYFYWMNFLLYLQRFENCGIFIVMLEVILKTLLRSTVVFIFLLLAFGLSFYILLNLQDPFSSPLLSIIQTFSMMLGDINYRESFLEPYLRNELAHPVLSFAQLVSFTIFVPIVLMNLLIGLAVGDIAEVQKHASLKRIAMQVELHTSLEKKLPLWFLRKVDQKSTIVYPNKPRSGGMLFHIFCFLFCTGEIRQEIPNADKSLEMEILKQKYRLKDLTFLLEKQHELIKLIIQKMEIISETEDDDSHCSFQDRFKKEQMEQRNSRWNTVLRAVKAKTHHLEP
Sequence of rat TRPM8 (Q8R455 whole entry): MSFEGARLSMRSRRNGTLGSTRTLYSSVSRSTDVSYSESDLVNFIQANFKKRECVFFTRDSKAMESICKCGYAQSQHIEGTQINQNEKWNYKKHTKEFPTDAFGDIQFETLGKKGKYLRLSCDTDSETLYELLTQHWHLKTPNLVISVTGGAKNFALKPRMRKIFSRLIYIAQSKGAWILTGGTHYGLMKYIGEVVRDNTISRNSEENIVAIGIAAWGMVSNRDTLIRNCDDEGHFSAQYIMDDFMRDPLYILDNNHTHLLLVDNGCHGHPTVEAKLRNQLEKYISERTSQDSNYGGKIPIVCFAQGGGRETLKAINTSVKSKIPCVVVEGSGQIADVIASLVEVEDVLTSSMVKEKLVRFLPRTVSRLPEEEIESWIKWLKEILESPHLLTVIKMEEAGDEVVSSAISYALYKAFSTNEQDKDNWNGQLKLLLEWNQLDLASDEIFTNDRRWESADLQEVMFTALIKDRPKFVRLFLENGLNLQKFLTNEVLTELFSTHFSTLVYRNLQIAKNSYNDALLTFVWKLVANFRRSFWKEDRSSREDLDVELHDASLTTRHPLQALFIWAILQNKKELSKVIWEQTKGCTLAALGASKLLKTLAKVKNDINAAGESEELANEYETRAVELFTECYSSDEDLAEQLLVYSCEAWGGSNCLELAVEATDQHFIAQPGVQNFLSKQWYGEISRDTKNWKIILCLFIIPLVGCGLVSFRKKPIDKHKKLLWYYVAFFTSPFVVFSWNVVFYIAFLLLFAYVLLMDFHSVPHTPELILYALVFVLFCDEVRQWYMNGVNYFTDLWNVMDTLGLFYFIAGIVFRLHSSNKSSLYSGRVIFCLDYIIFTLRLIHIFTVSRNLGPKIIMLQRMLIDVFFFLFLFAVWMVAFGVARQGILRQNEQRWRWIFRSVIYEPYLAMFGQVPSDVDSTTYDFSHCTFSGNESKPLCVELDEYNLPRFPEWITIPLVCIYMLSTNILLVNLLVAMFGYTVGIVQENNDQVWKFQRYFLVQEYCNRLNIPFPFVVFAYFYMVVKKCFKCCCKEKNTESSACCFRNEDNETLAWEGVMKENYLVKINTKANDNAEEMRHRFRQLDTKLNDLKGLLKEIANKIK
Sequence of human TRPV1 (Q8NER1 whole entry): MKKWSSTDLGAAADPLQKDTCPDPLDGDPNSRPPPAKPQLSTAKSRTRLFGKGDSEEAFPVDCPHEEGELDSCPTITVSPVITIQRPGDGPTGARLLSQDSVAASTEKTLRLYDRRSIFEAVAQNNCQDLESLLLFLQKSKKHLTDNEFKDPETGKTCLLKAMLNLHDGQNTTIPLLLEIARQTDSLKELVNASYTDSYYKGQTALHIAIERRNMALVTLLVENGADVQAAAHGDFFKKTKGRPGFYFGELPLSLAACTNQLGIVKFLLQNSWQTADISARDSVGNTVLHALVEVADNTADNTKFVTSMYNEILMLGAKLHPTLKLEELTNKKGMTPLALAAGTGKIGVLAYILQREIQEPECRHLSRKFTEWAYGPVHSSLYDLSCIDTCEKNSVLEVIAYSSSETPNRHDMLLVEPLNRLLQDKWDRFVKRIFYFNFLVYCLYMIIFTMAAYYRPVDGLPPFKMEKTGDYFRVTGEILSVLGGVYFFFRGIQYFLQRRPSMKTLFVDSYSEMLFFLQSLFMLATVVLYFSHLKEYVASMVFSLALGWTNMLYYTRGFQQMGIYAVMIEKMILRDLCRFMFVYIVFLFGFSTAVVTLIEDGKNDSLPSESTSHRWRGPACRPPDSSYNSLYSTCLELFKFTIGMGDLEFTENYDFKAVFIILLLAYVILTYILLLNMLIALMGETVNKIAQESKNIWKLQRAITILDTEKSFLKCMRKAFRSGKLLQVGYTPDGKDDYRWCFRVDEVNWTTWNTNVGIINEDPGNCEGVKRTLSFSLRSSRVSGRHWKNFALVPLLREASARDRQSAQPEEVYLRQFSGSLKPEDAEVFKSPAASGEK

With `Oc1cc2c(cc1O)CN(C(=S)NCCc1ccc(Cl)cc1)CCC2` [Capsazepine, capsazepine] the “effect on capsaicin-induced normalized fluorescence (TRPV1)” value (human TRPV1) was “fully abolished”.
With `c1cc2c(cc1[C@H]1OC[C@H]3[C@@H]1CO[C@@H]3c1ccc3c(c1)OCO3)OCO2` [sesamin] the “effect on menthol-induced Ca2+ influx (TRPM8)” value (rat TRPM8) was “practically inhibited all”.
In the case of `CC(C)c1cc2c(c(O)c1O)[C@@]13CCCC(C)(C)[C@@H]1C[C@@H]2OC3=O` [carnosol], the EC50 (TRPA1 channels) is given as roughly 12 µM.
For `C=CCN=C=S` [AITC, allyl isothiocyanate], the “current density at +50 mV” value (human TRPA1 [1]; [3]) was 30.5 ± 2.9 pA/pF, the “current density at −100 mV” value (human TRPA1 [1]; [3]) was −91.73 ± 11.47 pA/pF and the “τoff (time course of recovery)” value (human TRPA1 [1]; −60 mV, 100 μM AITC, or 100 μM AITC + 5 μM PHL-B) was 28.6 ± 3.4 ms. For the same molecule, the “fold increase of channel open probability (PO) over basal” value (human TRPA1 [2]) was “approximately 150 fold”.
